From ChEMBL document CHEMBL1687722, “Mode of action of Ranbezolid against staphylococci and structural modeling studies of its interaction with ribosomes” (Antimicrob Agents Chemother, 2009) come the findings set out here.

Test [1] concerns Staphylococcus aureus. Put plainly: Induction of bacterial membrane damage in Staphylococcus aureus ATCC 25923 at 15 uM by BacLight assay. In kind it is functional. Summed up: (§1)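 Mid-log cells (overnight MHB culture at 37°C, diluted 1:100, grown to OD600 0.5–0.6) washed in water, diluted 1:20 into water containing compound, shaken 15–30 min at room temperature (25°C). Washed, adjusted to OD670 0.325, stained with BacLight reagent (3 µl/ml) for 15 min in the dark. Syto 9 (480/500 nm)/propidium iodide (490/635 nm) fluorescence ratio expressed versus control; <40% of control indicates membrane damage.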

For test [2], the system named is Staphylococcus epidermidis. Put plainly: Induction of bacterial membrane damage in Staphylococcus epidermidis ATCC 23760 at 15 uM by BacLight assay. In kind it is functional. A digest of the protocol:
as §1

In test [3] the test system is Staphylococcus epidermidis. Put plainly: Antimicrobial activity against Staphylococcus epidermidis ATCC 23760 by microdilution method. In kind it is functional. A digest of the protocol: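 MIC determined by broth microdilution in the course of the macromolecular synthesis work; cultures grown in Mueller-Hinton broth.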
(Dilution methods test growth across graded concentrations, often in twofold steps.)

Test [4] relates to Staphylococcus aureus. Put plainly: Inhibition of protein synthesis in Staphylococcus aureus ATCC 25923 assessed as incorporation of [14C]isoleucine at 2 ug/ml by liquid scintillation counter. In kind it is functional, organism-based. Summed up: (§2)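 Whole-cell macromolecular synthesis. Cells grown in MHB to early log phase (OD600 0.3) were given a labelled precursor: [3H]thymidine, [3H]uridine or [3H]N-acetylglucosamine at 1 µCi/ml, or [14C]isoleucine or [14C]acetate at 0.1 µCi/ml. Drug was added 5 min later. Macromolecules were precipitated with ice-cold TCA (5% final), filtered, dried overnight at 37°C and counted by scintillation. A pathway-specific antibiotic was run as positive control.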

Test [5] concerns Staphylococcus epidermidis. Put plainly: Inhibition of protein synthesis in Staphylococcus epidermidis ATCC 23760 assessed as incorporation of [14C]isoleucine at 2 ug/ml by liquid scintillation counter. In kind it is functional, organism-based. A digest of the protocol:
as §2

For test [6], the system named is Staphylococcus aureus. Put plainly: Inhibition of DNA synthesis in Staphylococcus aureus ATCC 25923 assessed as incorporation of [3H]thymidine at 2 ug/ml by liquid scintillation counter. In kind it is functional, organism-based. Summed up: as §2
Test [7] concerns Staphylococcus epidermidis. Put plainly: Inhibition of DNA synthesis in Staphylococcus epidermidis ATCC 23760 assessed as incorporation of [3H]thymidine at 2 ug/ml by liquid scintillation counter. In kind it is functional, organism-based. A digest of the protocol:
as §2

Test [8] concerns Staphylococcus aureus. Put plainly: Inhibition of RNA synthesis in Staphylococcus aureus ATCC 25923 assessed as incorporation of [3H]uridine at 2 ug/ml by liquid scintillation counter. In kind it is functional, organism-based. Summed up: as §2
Test [9] relates to Staphylococcus epidermidis. Put plainly: Inhibition of RNA synthesis in Staphylococcus epidermidis ATCC 23760 assessed as incorporation of [3H]uridine at 2 ug/ml by liquid scintillation counter. In kind it is functional, organism-based. Summed up:
as §2

For test [10], the system named is Staphylococcus epidermidis. Put plainly: Inhibition of cell wall synthesis in Staphylococcus epidermidis ATCC 23760 assessed as incorporation of [3H]N-acetylglucosamine at 2 ug/ml after 60 mins by liquid scintillation counter. In kind it is functional, organism-based. Summed up: as §2
In test [11] the test system is Staphylococcus epidermidis. Put plainly: Inhibition of lipid synthesis in Staphylococcus epidermidis ATCC 23760 assessed as incorporation of [14C]acetate at 2 ug/ml after 60 mins by liquid scintillation counter. In kind it is functional, organism-based. A digest of the protocol:
as §2

Test [12] concerns Staphylococcus aureus. Put plainly: Bacteriostatic activity against Staphylococcus aureus ATCC 25923 at 8 times MIC after 30 hrs by time-kill analysis. In kind it is functional, organism-based.
For test [13], the system named is Staphylococcus epidermidis. Put plainly: Bacteriostatic activity against Staphylococcus epidermidis ATCC 23760 at 4 X MIC after 24 hrs by time-kill analysis. In kind it is functional, organism-based.
In test [14] the test system is Staphylococcus aureus. Put plainly: Induction of bacterial membrane damage in Staphylococcus aureus ATCC 25923 at 4 ug/mL by BacLight assay. In kind it is functional, organism-based. Summed up:
(§3)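 BacLight membrane integrity. Mid-log MHB cultures (OD600 0.5–0.6) were washed and resuspended in water, then exposed to drug at 1–8 µg/ml for 15–30 min at room temperature (25°C) with shaking. Cells were washed, set to OD670 0.325 and stained with Syto 9/propidium iodide for 15 min in the dark. The Syto 9 (480/500 nm) to PI (490/635 nm) fluorescence ratio was compared with untreated controls. Valinomycin and CCCP served as positive controls.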

Test [15] concerns Staphylococcus epidermidis. Put plainly: Induction of bacterial membrane damage in Staphylococcus epidermidis ATCC 23760 at 4 ug/mL by BacLight assay. In kind it is functional, organism-based. A digest of the protocol: as §3
Test [16] can be described thus: Inhibition of ribosomal activity in Escherichia coli S30 by coupled transcription/translation assay. In kind it is subcellular, Ribosome. A digest of the protocol:
(§4)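 Cell-free coupled transcription/translation of a luciferase gene, using E. coli S30 extract (bacterial) or a TNT kit (mammalian ribosomes). Percent inhibition of luciferase activity across a range of drug concentrations was calculated relative to the no-drug control.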

The test system of a further test is Ribosome. Put plainly: Inhibition of mammalian ribosomal activity by coupled transcription/translation assay. In kind it is subcellular. A digest of the protocol:
as §4

The subject of test [17] is Staphylococcus aureus. Put plainly: Antimicrobial activity against Staphylococcus aureus ATCC 25923 by microdilution method. In kind it is functional.
For test [18], the system named is Staphylococcus aureus. Put plainly: Inhibition of protein synthesis in Staphylococcus aureus ATCC 25923 assessed as incorporation of [14C]isoleucine at 1 ug/ml by liquid scintillation counter. In kind it is functional, organism-based. Summed up:
as §2

In test [19] the test system is Staphylococcus epidermidis. Put plainly: Inhibition of protein synthesis in Staphylococcus epidermidis ATCC 23760 assessed as incorporation of [14C]isoleucine at 1 ug/ml by liquid scintillation counter. In kind it is functional, organism-based. Summed up: as §2
For test [20], the system named is Staphylococcus aureus. Put plainly: Inhibition of DNA synthesis in Staphylococcus aureus ATCC 25923 assessed as incorporation of [3H]thymidine at 1 ug/ml by liquid scintillation counter. In kind it is functional, organism-based. Summed up: as §2
Test [21] concerns Staphylococcus epidermidis. Put plainly: Inhibition of DNA synthesis in Staphylococcus epidermidis ATCC 23760 assessed as incorporation of [3H]thymidine at 1 ug/ml by liquid scintillation counter. In kind it is functional, organism-based. Summed up:
as §2

Test [22] relates to Staphylococcus aureus. Put plainly: Inhibition of RNA synthesis in Staphylococcus aureus ATCC 25923 assessed as incorporation of [3H]uridine at 1 ug/ml by liquid scintillation counter. In kind it is functional, organism-based. A digest of the protocol: as §2
The subject of test [23] is Staphylococcus epidermidis. Put plainly: Inhibition of RNA synthesis in Staphylococcus epidermidis ATCC 23760 assessed as incorporation of [3H]uridine at 1 ug/ml by liquid scintillation counter. In kind it is functional, organism-based. Summed up: as §2
For test [24], the system named is Staphylococcus epidermidis. Put plainly: Inhibition of cell wall synthesis in Staphylococcus epidermidis ATCC 23760 assessed as incorporation of [3H]N-acetylglucosamine at 1 ug/ml after 60 mins by liquid scintillation counter. In kind it is functional, organism-based. Summed up:
as §2

The subject of test [25] is Staphylococcus epidermidis. Put plainly: Inhibition of lipid synthesis in Staphylococcus epidermidis ATCC 23760 assessed as incorporation of [14C]acetate at 1 ug/ml after 60 mins by liquid scintillation counter. In kind it is functional, organism-based. A digest of the protocol:
as §2

Test [26] concerns Staphylococcus aureus. Put plainly: Bactericidal activity against Staphylococcus aureus ATCC 25923 at 16 ug/ml by time-kill analysis. In kind it is functional, organism-based.
The test system of test [27] is Staphylococcus epidermidis. Put plainly: Bactericidal activity against Staphylococcus epidermidis ATCC 23760 by time-kill analysis. In kind it is functional.
For test [28], the system named is Staphylococcus epidermidis. Put plainly: Bactericidal activity against Staphylococcus epidermidis ATCC 23760 at 8 ug/ml after 4 hrs by time-kill analysis. In kind it is functional, organism-based.
The subject of test [29] is Staphylococcus epidermidis. Put plainly: Bactericidal activity against Staphylococcus epidermidis ATCC 23760 at 4 ug/ml after 6 hrs by time-kill analysis. In kind it is functional, organism-based.
The nature of test [30]: Ratio of IC50 for mammalian ribosomal activity to ribosomal activity in Escherichia coli S30 by coupled transcription/translation assay. In kind it is subcellular. Particulars: Ribosome.
The subject of test [31] is Staphylococcus epidermidis. Put plainly: Induction of bacterial membrane damage in Staphylococcus epidermidis ATCC 23760 at 2 to 8 ug/mL by BacLight assay. In kind it is functional, organism-based. Summed up:
as §3

For test [32], the system named is Staphylococcus epidermidis. Put plainly: Induction of bacterial membrane damage in Staphylococcus epidermidis ATCC 23760 at 2 ug/mL by BacLight assay relative to untreated control. In kind it is functional. A digest of the protocol:
as §3

Test [33] deals with Staphylococcus epidermidis. Put plainly: Induction of bacterial membrane damage in Staphylococcus epidermidis ATCC 23760 at 1 ug/mL by BacLight assay relative to untreated control. In kind it is functional, organism-based. A digest of the protocol:
as §3

In test [34] the test system is Staphylococcus aureus. Put plainly: Induction of bacterial membrane damage in Staphylococcus aureus ATCC 25923 at 100 uM by BacLight assay. In kind it is functional. Summed up: as §1
Test [35] relates to Staphylococcus epidermidis. Put plainly: Induction of bacterial membrane damage in Staphylococcus epidermidis ATCC 23760 at 100 uM by BacLight assay. In kind it is functional. Summed up: as §1

≈ marks a conversion by molar mass, not a printed value. Calls of active or inactive are those of the source. No cut-off for these calls is given here.

As for `N#CC(C#N)=NNc1cccc(Cl)c1` [CARBONYL CYANIDE M-CHLOROPHENYLHYDRAZONE], the Activity (in the test with Staphylococcus aureus [1]; in test [2]) was less than 40% throughout.

The term MIC denotes the lowest concentration that inhibits growth of the organism. As a reminder, the IC50 is the concentration at which inhibition is half-maximal. Read a high IC50 as weaker potency. On to `CC(=O)NC[C@H]1CN(c2ccc(N3CCOCC3)c(F)c2)C(=O)O1` [LINEZOLID], for which 2 µg/mL (≈ 5.93 µM) was the least that counted as inhibitory in test [3] (MIC). Also, the inhibition result (in the test with Staphylococcus aureus [4]; in test [5]; in [10]; in test [11]) was “Active” each time. The inhibition entry (in the test on Staphylococcus aureus [6]; in test [7]; with Staphylococcus aureus [8]; in test [9]) was “inactive” in each case. For the same compound, the outcome (in the test with Staphylococcus aureus [12]; in test [13]) was Active. Also, the result (in the test on Staphylococcus aureus [14]; in [15]) was inactive. The IC50 was 0.1 mM in [16] and 11.9 mM in the test on Ribosome.

Regarding `CC(=O)NC[C@H]1CN(c2ccc(N3CCN(Cc4ccc([N+](=O)[O-])o4)CC3)c(F)c2)C(=O)O1` [RANBEZOLID], the MIC (in the test on Staphylococcus aureus [17]; in test [3]) was 1 µg/mL (≈ 2.17 µM) throughout. Besides, the inhibition result (in the test on Staphylococcus aureus [18]; in test [19]; in [24]; in test [25]) was “Active” in each case. The inhibition entry (with Staphylococcus aureus [20]; in [21]; in the test on Staphylococcus aureus [22]; in test [23]) was “inactive” throughout. The result (with Staphylococcus aureus [12]; with Staphylococcus aureus [26]; in test [28]; in test [29]; in test [15]; in test [31]) was Active. The Activity was determined as 99.9% in test [27] and 50% in [32]. The result (with Staphylococcus aureus [14]; in test [33]) was inactive. In addition, the IC50 in test [16] was 0.017 mM; with Ribosome, 14.7 mM. For the same compound, the Ratio in test [30] came out at 865.

With `CC(C)[C@@H]1NC(=O)[C@H](C)OC(=O)[C@@H](C(C)C)NC(=O)[C@@H](C(C)C)OC(=O)[C@H](C(C)C)NC(=O)[C@H](C)OC(=O)[C@@H](C(C)C)NC(=O)[C@@H](C(C)C)OC(=O)[C@H](C(C)C)NC(=O)[C@H](C)OC(=O)[C@@H](C(C)C)NC(=O)[C@@H](C(C)C)OC1=O` [VALINOMYCIN], the Activity (in the test on Staphylococcus aureus [34]; in [35]) was less than 40% in each case.
